According to PMC5450914 (Bioorganic & medicinal chemistry, 2017):

Tests used:
Recombinant GGDPS = molecular target: T1, Recombinant GGDPS (Homo sapiens, UniProt O95749); test: GGDPS enzyme assay; format: biochemical
T1 sequence (O95749 1-300): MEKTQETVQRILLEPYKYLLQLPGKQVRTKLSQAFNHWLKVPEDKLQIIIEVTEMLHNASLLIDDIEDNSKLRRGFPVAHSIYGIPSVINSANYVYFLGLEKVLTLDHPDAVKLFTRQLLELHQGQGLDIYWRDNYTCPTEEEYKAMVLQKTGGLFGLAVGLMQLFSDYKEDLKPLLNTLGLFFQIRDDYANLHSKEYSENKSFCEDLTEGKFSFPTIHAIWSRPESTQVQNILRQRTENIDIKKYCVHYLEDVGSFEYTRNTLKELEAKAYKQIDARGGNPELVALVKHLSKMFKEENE

RPMI-8226 cells = test: Disruption of protein geranylgeranylation in myeloma cells; format: cell-based; conditions: 48 hours
How it was run: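 RPMI-8226 myeloma cells exposed 48 h to varying test compound concentrations, with lovastatin 10 μM as comparator. Rap1a: RIPA whole-cell lysate, antibody recognising only unmodified protein, β-tubulin loading control. Rab6: Triton X-114 detergent (membrane) fraction, calnexin loading control, densitometry normalised to calnexin and to untreated cells. Equal BCA-quantified protein resolved by SDS-PAGE, transferred to PVDF, detected with HRP secondary and ECL.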

SMILES	potency relative to geranyl 1 (GGDPS inhibitory activity) (Recombinant GGDPS; compared with previously reported compound 1)	fold less potent than homogeranyl 4 (GGDPS inhibitory activity) (Recombinant GGDPS; compared with previously reported compound 4)	lowest concentration at which disruption of protein geranylgeranylation was seen (RPMI-8226 cells)
CC(C)=CCC/C(C)=C/CCCn1cc(CC(P(=O)([O-])[O-])P(=O)([O-])[O-])nn1.[Na+].[Na+].[Na+].[Na+] [17b, Sodium (4E)–(2–(1–(5,9–dimethyldeca–4,8–dienyl)–1H–1,2,3–triazol–4–yl)ethane–1,1–diyl)bis(phosphonate)]	six-fold more potent	15 fold	
CC(C)=CCC/C(C)=C\CCCn1cc(CC(P(=O)([O-])[O-])P(=O)([O-])[O-])nn1.[Na+].[Na+].[Na+].[Na+] [17c, Sodium (4Z)–(2–(1–(5,9–dimethyldeca–4,8–dienyl)–1H–1,2,3–triazol–4–yl)ethane–1,1–diyl)bis(phosphonate)]			0.5 µM
